Sampled rows, rich in hits. Any-hit rate of the full collection: about 2.7%.
HNF4A DNA FP: change in binding of human HNF4 alpha to DNA; P41235; HNF4a-FITC DNA binding, fluorescence polarization, 1 h; 360,000 tested, 0.3% active; activity change, % at 10 µM; in the data active = activity change above about 30%, passing the limit was not always enough
PP1 counter: counter-screen for PP5 inhibitors: inhibitors of human PP1-alpha | P62136 | purified PP1alpha, OMFP fluorescence | inhibition, % at 6.7 µM | 320,000 tested, 0.9% active | AID 2235;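 active = inhibition above the mean inhibition of all tested compounds plus 3 SD, computed separately for each screening campaign, cut at about 15% in these data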
TPT1 inh: C. albicans TPT1 enzyme inhibition; recombinant caTPT1, FP RNA substrate dephosphorylation; inhibition, % at 5 µM; 300,000 tested, 0.81% active;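 active = inhibition above the mean of all tested compounds plus 3 SD, set per screening campaign, cut at about 24% in these data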;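 note: plate controls were DMSO alone for no effect and ferristatin control at 100 nM for full effect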
NadD inh: blocks S. aureus nicotinate mononucleotide adenylyltransferase | purified NadD enzyme, colorimetric absorbance read-out | inhibition, % at 20 µM | 360,000 tested, 0.78% active | AID 602399; in the data active = inhibition above about 26%
CSN deneddyl inh: CSN deneddylation inhibition. Q92905. Purified CSN, SCF-Nedd8-OG deneddylation, fluorescence polarization. inhibition, % at 12.5 µM. 360,000 tested, 0.38% active. AID 651999;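 active = pattern-corrected inhibition above about 35%, with an unprinted fluorescence ratio check between 0.5 and 1.5, limit read from the data, passing the limit was not always enough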;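 note: 0% = enzyme with substrate and 100% = substrate without enzyme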
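Material: purified human Csn5 enzyme expressed in HEK293T cells / Medium: Tris buffer pH 7.5, NaCl, DTT, Tween-20, trehalose, ovalbumin / Compound dosing: 12.5 µM single point / Schedule: 90 min incubation of compound, enzyme and substrate at room temperature / Signal: fluorescence polarization of the substrate / Control set: no-enzyme wells high, enzyme-with-substrate wells low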
Rpn11 block: Rpn11 (human) deubiquitinase inhibition. inhibition, % at 20 µM. O00487. AID 588493. human 26S proteasome, Ub4-pepOG fluorescence polarization; 20S core pre-blocked with epoxomicin. 360,000 tested, 0.59% active;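 active = inhibition at 20 µM, scaled to each plate's controls, above about 33%, limit read from the data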
Rpn11 inh conf: Rpn11 inhibition confirmation, single concentration | shares compounds with Rpn11 block | purified human 26S proteasome, Ub4-pepOG fluorescence polarization; proteasome pretreated with epoxomicin | inhibition, % at 20 µM | 1,900 tested, 29% active | AID 602318
MMP-2 inh: blocks human MMP-2, flagging nonselective RPN11 hits; recombinant MMP-2, FRET peptide cleavage fluorescence; 1,900 tested, 4% active; inhibition, % at 20 µM; shares compounds with Rpn11 block; AID 602330;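 note: human MMP-2 activated beforehand with APMA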
Thrombin inh: blocks bovine thrombin, flagging nonselective RPN11 hits; shares compounds with Rpn11 block; inhibition, % at 20 µM; bovine thrombin cleavage of Ub4-pepOG, fluorescence polarization; 1,900 tested, 13% active; AID 602333;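 active = mean inhibition at least 40% at 20 µM, or signal 3 deviations below plate average, so some actives read negative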;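 note: plate controls were thrombin with DMSO for no effect and buffer wells lacking thrombin for full effect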
Target sequence (P00735 whole entry, looked up): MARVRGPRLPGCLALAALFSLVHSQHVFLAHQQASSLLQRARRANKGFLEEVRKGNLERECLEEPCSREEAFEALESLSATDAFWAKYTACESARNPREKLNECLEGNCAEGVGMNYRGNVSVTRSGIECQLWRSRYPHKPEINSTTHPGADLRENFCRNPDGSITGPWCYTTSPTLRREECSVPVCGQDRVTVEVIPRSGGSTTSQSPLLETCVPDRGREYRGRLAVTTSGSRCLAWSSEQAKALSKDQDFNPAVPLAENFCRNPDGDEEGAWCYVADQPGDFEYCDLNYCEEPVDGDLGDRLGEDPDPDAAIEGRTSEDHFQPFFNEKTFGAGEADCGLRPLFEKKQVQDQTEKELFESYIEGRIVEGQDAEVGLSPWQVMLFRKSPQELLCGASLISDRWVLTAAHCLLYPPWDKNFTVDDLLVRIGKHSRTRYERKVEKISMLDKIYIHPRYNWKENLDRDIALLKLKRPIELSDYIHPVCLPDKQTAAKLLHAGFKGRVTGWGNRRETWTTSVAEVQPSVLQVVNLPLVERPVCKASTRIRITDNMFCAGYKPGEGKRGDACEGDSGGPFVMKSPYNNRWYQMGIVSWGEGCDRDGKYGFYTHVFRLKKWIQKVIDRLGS
Starred values were filed as active, the others as inactive; / = not tested or not shown; + = active, no number. Cut-off read from the data, not from the text of the source, unless noted: active = inhibition above about 40%; inactive = the rest.

SMILES | HNF4A DNA FP | PP1 counter | TPT1 inh | NadD inh | CSN deneddyl inh | Rpn11 block | Rpn11 inh conf | MMP-2 inh | Thrombin inh
CC(C)COC(=O)N1CCCCC1c1cc(C(=O)N2CCOCC2)no1 (centres undefined) | -1 | / | / | 0 | -4 | 2 | / | / | /
O=c1c2c3c(sc2nc2n1N=C(c1cccs1)CS2)CCCC3 | 12 | -2 | 4 | 1 | 20 | 58* | 16 | -27 | -17
Nc1nc(-c2ccccc2)cs1 | -3 | 1 | -1 | 0 | -1 | -2 | / | / | /
N#C/C(=C\c1ccc(O)c([N+](=O)[O-])c1)c1nc2ccccc2s1 | 21 | / | / | 8 | 11 | 45* | 42* | 72* | 15
O=C1/C(=C/c2ccccc2)Oc2cc(OC(=O)N3CCOCC3)ccc21 | -2 | -12 | 1 | -8 | -2 | 3 | / | / | /
O=C(COc1ccc2c3c(c(=O)oc2c1)CCC3)Nc1ccc(CCO)cc1 | 0 | -2 | 1 | 3 | 14 | 45* | 18 | -38 | 11
O=C(NCc1cccc(C(F)(F)F)c1)C1CC2Cn3c(nc4ccccc43)C2N1Cc1ccccc1 (centres undefined) | 0 | -6 | 1 | -3 | 0 | 5 | / | / | /
CC(=O)Nc1ccc(NC(=O)c2ccccc2-n2cnnn2)cc1 | -1 | / | / | -1 | 0 | -1 | / | / | /
Cc1nnc(SCC(=O)N2N=C(c3ccc(Cl)cc3)CC2c2ccco2)[nH]c1=O (centres undefined) | 17 | 0 | 15 | 10 | 13 | 74* | 18 | 5 | 12
CCN1C(=O)c2cccc3c(NC(=O)c4ccc(S(=O)(=O)N5CCOCC5)cc4)ccc1c23 | -7 | 0 | 5 | -1 | 6 | 75* | 5 | -16 | -1
O=C(NC12CC3CC(CC(C3)C1)C2)N1CCC(O)CC1 | 16 | -3 | -6 | -1 | 0 | 111* | -18 | -55 | -14
Cc1cc(C)cc(-n2cccc2/C=C2/C(=N)N3C(=NC2=O)SN=C3S(C)(=O)=O)c1 | 13 | 10 | 13 | 21 | 20 | 51* | 53* | -7 | -25
O=c1c2ccccc2oc2c1oc1ccccc12 | -2 | / | / | -9 | 1 | 2 | / | / | /
O=C(c1cnn(C(=O)c2ccco2)c1)c1cc(F)ccc1O | 0 | / | / | 0 | 0 | -2 | / | / | /
CCCCCOC(=O)Cn1c(=O)oc2ccccc21 | 0 | 8 | -2 | 0 | 2 | -2 | / | / | /
Cn1c(C(=O)NCCN2CCCCCC2)cc2c(=O)n(C)c3ccccc3c21 | 20 | -2 | -2 | 28 | 14 | 84* | 4 | -32 | -7
O=C(Cc1cccs1)N1CCC(c2nc3c(nnn3Cc3ccccc3)c(=O)[nH]2)CC1 | 1 | 3 | 1 | -2 | 3 | 53* | -5 | -9 | -9
O=C1N(Cc2cccc(Cl)c2)C[C@@H]2C[C@@H](c3cccc4cccnc34)N3CCC[C@@]123 | 3 | 2 | 8 | -5 | 16 | 65* | 4 | -30 | 6
COc1ccc(-c2ccc(C#N)c(SCC(=O)Nc3sc4c(c3C#N)CCC4)n2)cc1OC | 47* | -3 | 15 | 25 | 121 | 83* | 12 | -18 | 4
COc1cc(SC#N)ccc1N=Cc1c(C)[nH]n(-c2ccc(Cl)cc2)c1=O | 19 | -1 | 8 | -3 | 5 | 141* | 7 | 3 | 6
CC(C)Oc1ccc(S(=O)(=O)N2CCOCC2)cc1NC(=O)C(C)Oc1ccc(F)cc1 (centres undefined) | -3 | -1 | 1 | 0 | 2 | 0 | / | / | /
O=C(CSc1nnc(COc2ccccc2)o1)Nc1ccc(F)cc1 | 1 | -3 | -2 | -3 | -2 | -1 | / | / | /
O=C(O)/C=C/C(=O)Nc1ccc(C2(c3ccc(NC(=O)/C=C/C(=O)O)cc3)c3ccccc3-c3ccccc32)cc1 | -5 | 5 | 2 | 11 | 13 | 10 | / | / | /
Cc1cccnc1CNC(=O)C1(C)CCCN1CC(C)C (centres undefined) | 2 | / | / | 4 | 4 | -7 | / | / | /
Cc1ccc(S(=O)(=O)NN=C(c2ccccc2)c2cccs2)cc1 | -1 | / | / | -6 | 6 | 1 | / | / | /
SMILES | HNF4A DNA FP | PP1 counter | TPT1 inh | NadD inh | CSN deneddyl inh | Rpn11 block | Rpn11 inh conf | MMP-2 inh | Thrombin inh
C[C@@H]1CN([C@H](C)CO)C(=O)c2cc(Br)cnc2O[C@H]1CN(C)Cc1cccnc1 | 0 | / | / | 2 | -2 | -7 | / | / | /
CCOC(=O)[C@H]1[C@H]2COc3ccc(Br)cc3[C@@H]2N2C(=O)CN(CC3CCCO3)C(=O)[C@@]12C (some centres undefined) | 2 | -2 | / | 0 | 2 | -1 | / | / | /
COc1ccc(/C(C)=N/NC(=O)c2nnn(-c3nonc3N)c2-c2ccccc2)cc1 | 8 | -2 | -1 | 8 | 8 | 80* | 93* | 0 | -11
NS(=O)(=O)c1ccc(N/N=C/c2cn(-c3ccccc3)nc2-c2ccccc2)c([N+](=O)[O-])c1 | 2 | 13 | 4 | 30 | -3 | 7 | / | / | /
CC(=O)NN1C(=O)/C(=C\c2ccc(C)cc2)SC1=S | 3 | -1 | -1 | -3 | -1 | -1 | / | / | /
Cc1cccc(/C=C2/Sc3ccc(C(=O)NCCN4CCCC4)cc3NC2=O)c1 | 6 | 7 | 1 | 12 | 8 | -8 | / | / | /
COc1ccc(C2CC(c3ccccc3)=NN2C(=O)COC(=O)c2ccc(Cl)nc2)cc1 (centres undefined) | -2 | 14 | -1 | 4 | 0 | 42* | 8 | -33 | -34
COc1ccc(/C=N/NC(=O)CCSc2nc3ccccc3s2)cc1OC | 1 | -1 | -1 | -1 | -1 | -4 | / | / | /
CC#CC(=O)N1CCC(n2nccc2NC(=O)CCc2ccccc2)CC1 | -3 | / | / | -5 | -1 | 4 | / | / | /
COc1ccc(C(=O)Nc2cccc(S(=O)(=O)NC3=NCCC3)c2)cc1OC | -2 | / | / | 0 | -4 | 4 | / | / | /
CCc1cccc(CC)c1NC(=O)CN1CC(C)SC1=NC1CCCCC1 (centres undefined) | 5 | -3 | -18 | -3 | -2 | 61* | -13 | -7 | -4
O=C(CN1CCN(c2ccccn2)CC1)NC1CCCC1 | 6 | 1 | -2 | -1 | -5 | 86* | -2 | -12 | 59*
CCN(c1ccc(NC(=O)CSCc2c(C)noc2C)cc1)C(C)C | 1 | -1 | / | -1 | 1 | -7 | / | / | /
